ChEMBL document CHEMBL1671641, “1,5-benzodiazepines, a novel class of hepatitis C virus polymerase nonnucleoside inhibitors” (Antimicrob Agents Chemother, 2008)
pEC50, pIC50: −log10 of the molar value.

How the values were obtained:
Hepatitis C virus [1] = experiment: Antiviral activity against Hepatitis C virus infected in cells assessed as log reduction in viral RNA level at 800 mg administered BID for 10 days; format: functional, Hepacivirus hominis
Hepatitis C virus [2] = experiment: Antiviral activity against Hepatitis C virus infected in cells assessed as log reduction in viral RNA level from baseline at 4500 mg administered BID for 14 days by Replicon Assays; format: functional, Hepacivirus hominis
[3] = Cytotoxicity against human HuH7 cells after 5 days by resazurin assay; format: cell-based, Huh-7; settings: huh-7, 120 h, 120 h
Outline: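 Subconfluent HCV 1b subgenomic replicon cells, 500 per well and grown without G418, were incubated for 5 days with eight serial fourfold compound dilutions. Viability was read by resazurin. Values are means ± SD from two to eight independent experiments in quadruplicate.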

Hepatitis C virus [4] = experiment: Antiviral activity against Hepatitis C virus 1b infected in human HuH7 cells assessed as inhibition of viral replication after 3 days by luciferase reporter assay; format: functional, organism-based, Hepacivirus hominis, genotype 1b, Huh-7; settings: huh-7
Outline: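 HCV 1b subgenomic luciferase reporter replicon (clone ET) cells, 2,500 per well, were exposed to a nine-point 1/4 dilution series for 3 days. Replication was read as luciferase activity. Values are means ± SD from 2 to 23 independent experiments run in quadruplicate.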

[5] = Cytotoxicity against CMV-Luc transfected human HuH7 cells after 5 days; format: cell-based, Huh-7; settings: huh-7, 120 h, 120 h
Hepatitis C virus [6] = experiment: Inhibition of Hepatitis C virus 1b J4 recombinant NS5B Cdelta 21 RNA dependent RNA polymerase overexpressed in Escherichia coli BL21 (DE3) assessed as [alpha-33P]UTP incorporation by RdRp primer-independent transcription assay; parameters: species or system Hepatitis C virus subtype 1b
Outline: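 De novo (primer-independent) RdRp assay: 190 nM NS5BΔ21 (1b J4) with 86 nM HCV 3′ UTR template RNA, 0.5 mM each ATP/GTP/CTP, 10 μM UTP plus [α-³³P]UTP, in 20 mM Tris-HCl pH 7.5, 1 mM DTT, 5 mM MgCl₂, 20 mM NaCl. Incubated 2 h at room temperature, stopped with EDTA/tRNA, TCA-precipitated on filters, and scintillation-counted. Quadruplicate.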

MT4 [7] = experiment: Cytotoxicity against human MT4 cells after 3 days by ATPLite assay; format: cell-based; settings: mt4, 72 h, 72 h
Outline: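 MT4 cells, 5,000 per well, were incubated 3 days at 37°C with eight serial fourfold compound dilutions. Cytotoxicity was read as intracellular ATP by ATPlite 1step luminescence. Values are means ± SD from two to eight independent experiments in quadruplicate.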

HepG2 = experiment: Cytotoxicity against human HepG2 cells after 72 hrs by resazurin assay; format: cell-based; settings: hepg2, 72 h, 72 h
Outline: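 Cells were tested against eight serial fourfold dilutions for 72 h, at 3,000 cells/well for HEK293T and 4,000 cells/well for HepG2. Viability was read by resazurin staining. Values are means ± SD from two to eight independent experiments in quadruplicate.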

MT4 [8] = experiment: Cytotoxicity against LTR-Luc transfected human MT4 cells […] after 3 days by ATPLite assay; format: cell-based; settings: mt4, 72 h, 72 h
Hepatitis C virus [9] = experiment: Inhibition of Hepatitis C virus 1b J4 recombinant NS5B Cdelta 21 RNA dependent RNA polymerase overexpressed in Escherichia coli BL21 (DE3) by RdRp primer-dependent transcription assay; parameters: species or system Hepatitis C virus subtype 1b

CC1CCC(C(=O)N(c2cc(-c3ccccc3)sc2C(=O)[O-])C2CCC(O)CC2)CC1.[Na+] (stereo not given) [VCH-759]
FC (Hepatitis C virus [1]): 2.5

[N-]=[N+]=N[C@]1(CO)O[C@@H](n2ccc(N)nc2=O)[C@H](O)[C@@H]1O [4'-AZIDOCYTIDINE]
FC (Hepatitis C virus [2]): 3.7

CC(=O)N1c2cccc(O)c2NC2=C(C(=O)CC(C)(C)C2)C1c1ccc(OCc2ccccc2)cc1Cl (single isomer, unassigned; 7b)
CC50 [3]: 23.8 µM
pEC50 (Hepatitis C virus [4]): 5.68
CC50 [5]: 10.1 µM
pIC50 (Hepatitis C virus [6]): 4.73
CC50 (MT4 [7]): 38.4 µM
CC50 (HepG2): > 25 µM
CC50 (MT4 [8]): 14.4 µM
pIC50 (Hepatitis C virus [9]): 4.90
